Consider two compounds from ChEMBL document CHEMBL1143938, “Synthesis and antiviral activities of novel chiral cyanoacrylate derivatives with (E) configuration” (2008).

Test [1] relates to Tobacco mosaic virus. Briefly: Antiviral activity against TMV-infected tobacco leaves assessed as protection against viral infection at 500 mg/L. Format: functional.
For test [2], the system named is Tobacco mosaic virus. Briefly: Antiviral activity against TMV-infected tobacco leaves assessed as curative effect against viral disease at 500 mg/L. Format: functional.
In test [3] the test system is Tobacco mosaic virus. The test is described as follows: Antiviral activity against TMV-infected tobacco leaves assessed as viral inactivation at 500 mg/L. Format: functional.
Test [4] deals with Nicotiana tabacum. The test is described as follows: Stimulation of leaf size in Nicotiana tabacum relative to water treated control. In kind it is functional, organism-based.
Test [5] deals with Nicotiana tabacum. The test is described as follows: Effect on accumulation of PR5 mRNA in tobacco leaf after 12 hrs. In kind it is functional, organism-based. The procedure, abridged:
(§1)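 Leaf RNA came from water-, TMV- and treated-plus-TMV tobacco. PR-1a and PR-5 were amplified by semi-quantitative PCR (annealing 58 °C; 1.5% agarose, ethidium bromide) and by real-time PCR. Real-time values were taken relative to β-actin by ΔΔCT, n = 4, in triplicate.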

The subject of test [6] is Nicotiana tabacum. Briefly: Stimulation of peroxidase activity in Nicotiana tabacum after 5 days.
Test [7] relates to Nicotiana tabacum. Briefly: Effect on accumulation of PR1a mRNA in tobacco leaf upto […] after 1 day. In kind it is functional, organism-based. The essentials:
as §1

The test system of test [8] is Nicotiana tabacum. Briefly: Stimulation of L-phenylalanine ammonia-lyase level in Nicotiana tabacum assessed as per mg of protein after 7 days. In kind it is functional. The procedure, abridged:
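TMV-inoculated Nicotiana tabacum treated at 500 ppm and sampled at 1, 3, 5 and 7 days. Water and TMV-only treatments served as controls. Leaves were homogenized on ice in 5 mM 2-mercaptoethanol-boric acid buffer (pH 8.8) and centrifuged, and enzyme activity was read in the supernatant. PAL was expressed per mg protein. Means of n = 3, with one-way ANOVA and LSD.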

Test [9] has as its system Nicotiana tabacum. The test is described as follows: Effect on accumulation of PR5 mRNA in tobacco leaf upto […] after 1 day. Format: functional, organism-based. The essentials:
as §1

Test [10] has as its system Nicotiana tabacum. Briefly: Effect on accumulation of PR1a mRNA in tobacco leaf on day 2. In kind it is functional, organism-based. The essentials:
as §1

Structures are written as SMILES. The source made the active and inactive calls. The calls are words filed in the database; no cut-off is given here.

As to `CNCC(=O)N[C@@H](CO)C(=O)N[C@H]1C(O)[C@@H](O)[C@H](n2ccc(N)nc2=O)O[C@@H]1C(N)=O` (single isomer, unassigned) [NINGNANMYCIN], the Activity is given as 100% in test [1], 57.8% in [2] and 50% in [3].

As for `CCOC(=O)/C(C#N)=C(\NCc1ccccc1)N[C@H](C)c1ccc(F)cc1`, the Activity in [1] is listed as 65.7%; in test [2], 64%; in test [8] it was 5.88 EU/mg; in test [3], 49.5%. Also, the outcome in test [4], in test [5], in test [6], in test [7], in test [9] and in test [10] was Active.
